# Calls of active or inactive are those of the source. The rule behind the calls is not given here.
# What was measured:
# [1] = Neuroprotective activity against glutamate-induced neuronal cell death in Sprague-Dawley rat CGN cells assessed as cell viability at 10 uM preincubated for 24 hrs followed by glutamate challenge measured after 24 hrs by MTT assay (reference value: 40.4%); format: functional; settings: read-out: Activity
# [2] = system: Rattus norvegicus; test: Anti-ischemic activity in Sprague-Dawley rat transient middle cerebral artery occlusion model assessed as reduction in infarct volume at 10 mg/kg, iv administered for 2 to 6 hrs post middle cerebral artery occlusion measured at 24 hrs by TTC staining-based morphometric analysis; format: organism-based; design: scale not given: the % may be the effect or the level left; settings: in vivo
# Outline: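 Male Sprague-Dawley rats (260-280 g), middle cerebral artery occluded 2 h by intraluminal nylon monofilament, then reperfused; body temperature held at 37 C. Drug given iv at 2, 4 and 6 h after ischemia onset (test agent in DMSO, edaravone in saline; vehicle controls). Neurological scoring at 24 h; 2 mm coronal slices stained with 2% TTC 20 min at 37 C, formalin-fixed; infarct volume by morphometry; n = 8-12.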
# [3] = Cytotoxicity against Sprague-Dawley rat CGN cells at <10 uM after 72 hrs by MTT assay; format: cell-based
# Outline: (§1)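 Primary cerebellar granule neurons from 8-day SD rat pups; cytosine arabinoside […] added at 24 h, used at DIV 6–8. Cells exposed to a concentration series for 72 h, 0.1% DMSO final. Viability by MTT (0.5 mg/ml, 4 h, 37 °C); formazan dissolved in DMSO, OD 570 nm. n = 3, mean ± SD.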
# [4] = Neuroprotective activity against nutrient deprivation-induced neuronal cell death in Sprague-Dawley rat CGN cells at 10 uM preincubated for 24 hrs followed by induction of nutrient deprivation measured after 24 hrs relative to control; format: functional
# Outline: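 Primary rat cerebellar granule neurons (8-day-old Sprague-Dawley pups, DIV 6-8) pretreated 24 h with compound (0.1% DMSO final), then deprived of B27 serum substitute for 24 h. MTT viability (0.5 mg/ml, 4 h) read at 570 nm against control = 100%; neuroprotection percentage derived from the basal deprived value; mean ± SD, n = 3.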
# [5] = system: neuronal; test: Neuroprotective activity against glutamate-induced neuronal cell death in Sprague-Dawley rat CGN cells assessed as increase in GSH level at 10 uM preincubated for 24 hrs followed by glutamate challenge measured after 24 hrs; format: functional, cell-based
# Outline: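 Granule neurons pretreated 24 h with […] compound, then […] for 24 h. Lysed in buffer containing protease inhibitor cocktail; protein determined by BCA. SOD activity and GSH level measured with commercial kits. n = 3, mean ± SD.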
# [6] = Permeability of the compound at 25 ug/ml after 18 hrs by PAMPA assay; format: ADME; settings: read-out: permeability
# [7] = Neuroprotective activity against oxygen-glucose deprivation-induced neuronal cell death in Sprague-Dawley rat CGN cells assessed as cell viability at 10 uM preincubated for 24 hrs followed by induction of oxygen-glucose deprivation measured after 24 hrs by MTT assay (reference value: 48.7%); format: functional; settings: read-out: Activity
# [8] = system: Rattus norvegicus; test: Toxicity in Sprague-Dawley rat transient middle cerebral artery occlusion model at 10 mg/kg, iv; format: organism-based; settings: in vivo
# [9] = system: neuronal; test: Neuroprotective activity against glutamate-induced neuronal cell death in Sprague-Dawley rat CGN cells assessed as increase in SOD level at 10 uM preincubated for 24 hrs followed by glutamate challenge measured after 24 hrs; format: functional, cell-based
# [10] = Neuroprotective activity against oxygen-glucose deprivation-induced neuronal cell death in Sprague-Dawley rat CGN cells at 10 uM preincubated for 24 hrs followed by induction of oxygen-glucose deprivation measured after 24 hrs relative to control; format: functional
# [11] = Neuroprotective activity against glutamate-induced neuronal cell death in Sprague-Dawley rat CGN cells at 10 uM preincubated for 24 hrs followed by glutamate challenge measured after 24 hrs relative to control; format: functional
# [12] = Cytotoxicity against Sprague-Dawley rat CGN cells at 50 to 100 uM after 72 hrs by MTT assay; format: cell-based; outline: as §1
# [13] = system: neuronal; test: Neuroprotective activity against glutamate-induced neuronal cell death in Sprague-Dawley rat CGN cells assessed as increase in cell viability preincubated for 24 hrs followed by glutamate challenge measured after 24 hrs by MTT assay; format: functional, cell-based
# [14] = Neuroprotective activity against oxygen-glucose deprivation-induced neuronal cell death in Sprague-Dawley rat CGN cells assessed as cell viability at 1 uM preincubated for 24 hrs followed by induction of oxygen-glucose deprivation measured after 24 hrs by MTT assay (reference value: 48.7%); format: functional; settings: read-out: Activity
# [15] = system: Rattus norvegicus; test: Antioxidant activity in Sprague-Dawley rat transient middle cerebral artery occlusion model assessed as […] in GSH level in ipsilateral cortex at 10 mg/kg, iv measured at 24 hrs post middle cerebral artery occlusion; format: functional, organism-based
# Outline: (§2)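 Rat tMCAO: 2 h suture occlusion, then reperfusion. Dosing iv at 2, 4 and 6 h after onset, 10 mg/kg (DMSO) or 3 mg/kg (saline). At 24 h the ipsilateral cortex was lysed in RIPA buffer and protein quantified by BCA. GSH concentration and SOD activity were then measured with commercial kits.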
# [16] = system: Rattus norvegicus; test: Anti-ischemic activity in Sprague-Dawley rat transient middle cerebral artery occlusion model assessed as reduction in neurological deficit at 10 mg/kg, iv administered for 2 to 6 hrs post middle cerebral artery occlusion measured at 24 hrs; format: functional, organism-based
# Outline: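 Male SD rats (260–280 g); intraluminal nylon suture (~0.26 mm, round tip) occluded MCA for 2 h, then withdrawn for reperfusion, body temperature held at 37 °C. Given iv at 2, 4 and 6 h after ischemia onset; 10 mg/kg in DMSO or 3 mg/kg in saline; DMSO or saline vehicle controls. Neurological score at 24 h after MCAO; n = 8–12, mean ± SD.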
# [17] = Neuroprotective activity in Sprague-Dawley rat CGN cells assessed as upregulation of HO-1 expression after 24 hrs by Western blot analysis; format: functional, cell-based
# Outline: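 Primary granule neurons treated with a concentration series for 24 h, lysed in RIPA buffer, protein by BCA. Separated on 15% SDS-PAGE, transferred to PVDF, blocked in 5% BSA. Primary antibody overnight at 4 °C, secondary 30 min at room temperature; chemiluminescent detection. HO-1 quantified by densitometry normalized to β-actin. n = 3, mean ± SD.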
# [18] = system: Rattus norvegicus; test: Antioxidant activity in Sprague-Dawley rat transient middle cerebral artery occlusion model assessed as […] in SOD level in ipsilateral cortex at 10 mg/kg, iv measured at 24 hrs post middle cerebral artery occlusion; format: functional, organism-based; outline: as §2
smiles,measurement,setting,value
CCCCNC(=O)c1cc2c(cc1OC)[C@@]1(C)CC[C@H](O)C(C)(C)[C@@H]1CC2,viability at 10 µM,[1],94.1%
same,Activity,[2],44%
same,Activity,[3],Non-toxic
same,Activity,[4],25.9%
same,Activity,[5],Active
same,"Papp at 18 h, 25 ug/ml",[6],11.3 ×10⁻⁶ cm/s
same,viability at 10 µM,[7],87.4%
same,Activity,[8],Non-toxic
same,Activity,[9],Active
same,Activity,[10],75.4%
same,Activity,[11],90.1%
same,Activity,[12],Toxic
same,Activity,[13],Dose-dependent effect
same,viability at 1 µM,[14],58.9%
same,Activity,[15],Active
same,Activity,[16],Active
same,Activity,[17],Dose-dependent effect
same,Activity,[18],Active
